From ChEMBL document CHEMBL4024800, “α-Amino-β-carboxymuconate-ε-semialdehyde Decarboxylase (ACMSD) Inhibitors as Novel Modulators of De Novo Nicotinamide Adenine Dinucleotide (NAD+) Biosynthesis” (J Med Chem, 2018) come the findings set out here.

The IC50 is the concentration that gives 50% inhibition. What is called Papp A→B is how fast a substance crosses the layer from the apical side. Usually AUC(0-t) stands for the area under the concentration-time curve up to a stated or last time point. Read a low AUC(0-t) as less exposure. One may read the clearance as the rate of elimination divided by the concentration. Low readings indicate inefficient removal, high ones efficient removal. Broadly, the Cmax is the maximum level reached in the sampled fluid or tissue. The Tmax is the time at which the peak concentration occurs. One may read the bioavailability as the share of a dose that reaches the circulation, judged against a reference dose that is usually intravenous. The low end stands for little systemic uptake, the high end for much systemic uptake. In general, Kp refers to tissue or fluid exposure divided by exposure in the circulation.

Calls of active or inactive are those of the source. The calls are words filed in the database; no cut-off is given here.

The target in data set [1] is 2-amino-3-carboxymuconate-6-semialdehyde decarboxylase (Homo sapiens, UniProt Q8TDX5). As to the kind of experiment: Inhibition of human ACMSD expressed in Pichia pastoris using ACMS as substrate by coupled spectrophotometric assay. The procedure, abridged:
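Recombinant enzyme purified from Pichia pastoris; ACMS substrate generated in a pre-assay mix from 10 μM 3-hydroxyanthranilic acid by Ralstonia metallidurans 3-hydroxyanthranilate 3,4-dioxygenase, formation monitored at 360 nm. Enzyme and compound then added together; activity from initial rate of absorbance decrease minus a no-enzyme control. Serial dilutions, 1.0% DMSO throughout. IC50 from concentration–response curves, mean ± SD of three independent experiments.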

A short description of data set [2]: Apparent passive permeability from apical to basolateral side in MDCK2-MDR1 cells at 3 uM after 90 mins by LC-MS/MS analysis. It is filed as ADME, cell-based, Canis lupus familiaris. The conditions noted are these: dog, MDCK-MDR1. The procedure, abridged:
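MDCKII-MDR1 monolayers, HBSS transport medium pH 7.4; compound 3 μM for 90 min, run with and without a P-gp inhibitor, n = 3. Quantified by LC-MS/MS as analyte/internal-standard peak-area ratio; monolayer integrity checked with Lucifer yellow. Papp given in nm/sec, A>B.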

The next data set addresses T1, Cytochrome P450 3A1 (Rattus norvegicus, UniProt P04800).
T1 sequence (P04800 whole entry): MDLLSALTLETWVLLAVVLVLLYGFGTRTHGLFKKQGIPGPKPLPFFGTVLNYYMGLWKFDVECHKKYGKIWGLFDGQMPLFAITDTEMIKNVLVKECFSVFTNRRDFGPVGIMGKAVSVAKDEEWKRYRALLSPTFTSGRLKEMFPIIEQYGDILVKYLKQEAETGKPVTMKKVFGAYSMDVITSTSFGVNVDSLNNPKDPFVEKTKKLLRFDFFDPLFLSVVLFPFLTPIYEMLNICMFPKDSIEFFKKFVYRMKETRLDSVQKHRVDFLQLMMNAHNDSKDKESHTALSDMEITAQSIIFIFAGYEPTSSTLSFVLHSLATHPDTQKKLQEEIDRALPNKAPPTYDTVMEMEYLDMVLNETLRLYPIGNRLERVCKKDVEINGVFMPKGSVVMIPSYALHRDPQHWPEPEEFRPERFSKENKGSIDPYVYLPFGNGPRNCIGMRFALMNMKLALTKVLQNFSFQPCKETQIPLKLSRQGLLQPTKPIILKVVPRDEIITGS
The data set can be described thus: Inhibition of recombinant rat CYP3A1 expressed in baculosomes expression system using fluorogenic-BOMCC as substrate by fluorescent homogeneous assay. The data set is classed as ADME. The procedure, abridged:
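Recombinant CYP baculosomes with fluorogenic substrates, at concentrations below their Km; homogeneous fluorescence read-out, run in triplicate. IC50 classes: <1 μM potent, 1–10 μM moderate, >10 μM weak or none.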

Data set [3] concerns the target Voltage-gated inwardly rectifying potassium channel KCNH2 (Homo sapiens, UniProt Q12809). As to the kind of experiment: Displacement of red fluorescent channel ligand tracer from human ERG expressed in CHO cell membranes. The essentials: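 Fluorescence polarisation kit: membranes from CHO cells stably expressing hERG, with a red fluorescent high-affinity tracer; competitors detected by tracer displacement, seen as lowered polarisation. Final DMSO 1%; E-4031 reference.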

Data set [4] deals with T2, Nuclear receptor subfamily 1 group I member 2 (Homo sapiens, UniProt O75469).
T2 sequence (O75469 whole entry): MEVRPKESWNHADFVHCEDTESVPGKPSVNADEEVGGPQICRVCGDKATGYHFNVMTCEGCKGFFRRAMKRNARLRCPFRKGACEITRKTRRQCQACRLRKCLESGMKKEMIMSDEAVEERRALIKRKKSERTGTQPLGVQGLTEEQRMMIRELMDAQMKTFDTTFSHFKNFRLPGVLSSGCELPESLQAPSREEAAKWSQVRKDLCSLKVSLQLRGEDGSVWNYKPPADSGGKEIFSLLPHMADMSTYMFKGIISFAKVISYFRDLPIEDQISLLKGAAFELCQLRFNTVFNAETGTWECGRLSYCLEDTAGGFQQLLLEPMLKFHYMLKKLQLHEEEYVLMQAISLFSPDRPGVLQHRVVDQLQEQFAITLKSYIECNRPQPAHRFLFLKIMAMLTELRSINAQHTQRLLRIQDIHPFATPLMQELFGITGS
As to the kind of experiment: Activity at PXR (unknown origin). The procedure, abridged:
(§1)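 Eight-point serial dilutions tested in an in-house AlphaScreen-based nuclear receptor panel; activity derived from nonlinear regression curves.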

For data set [5], the species on record is Homo sapiens. The data set can be described thus: Activity at LXR (unknown origin). The procedure, abridged:
as §1

The target of data set [6] is T3, Bile acid receptor (Homo sapiens) (UniProt Q96RI1).
T3 sequence (whole entry): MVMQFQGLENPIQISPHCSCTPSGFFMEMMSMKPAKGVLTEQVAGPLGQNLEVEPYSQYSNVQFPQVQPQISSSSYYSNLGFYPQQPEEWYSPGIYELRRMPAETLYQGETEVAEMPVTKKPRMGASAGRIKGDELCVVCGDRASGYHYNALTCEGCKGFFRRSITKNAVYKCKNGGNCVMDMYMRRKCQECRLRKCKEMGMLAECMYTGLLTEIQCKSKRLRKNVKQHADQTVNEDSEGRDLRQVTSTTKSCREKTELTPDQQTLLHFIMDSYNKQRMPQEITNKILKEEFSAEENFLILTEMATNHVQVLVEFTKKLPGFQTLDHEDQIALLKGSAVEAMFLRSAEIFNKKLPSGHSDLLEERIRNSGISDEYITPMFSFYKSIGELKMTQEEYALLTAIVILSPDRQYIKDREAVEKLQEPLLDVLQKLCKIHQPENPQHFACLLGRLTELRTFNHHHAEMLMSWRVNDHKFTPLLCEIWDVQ
The data set can be described thus: Activity at FXR (unknown origin). The essentials:
as §1

The species named for data set [7] is Homo sapiens. The data set can be described thus: Activity at TR (unknown origin). The procedure, abridged:
as §1

Data set [8] can be described thus: AUClast in CD1 mouse at 0.5 mg/kg, iv measured up to 24 hrs post dose. The following applies: in vivo. The data set is classed as ADME, organism-based. The arrangement: dose 0.5 mg/kg, time < 24 hr, route intravenous. The essentials: (§2)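 Mice given 0.5 mg/kg IV in saline containing 5% (v/v) DMSO and 20% (v/v) PEG400; blood pharmacokinetic parameters reported as means.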

Data set [9] is described as follows: Clearance in CD1 mouse at 0.5 mg/kg, iv measured up to 24 hrs post dose. The data set is classed as ADME, organism-based. The following applies: in vivo. The procedure, abridged: as §2
A short description of data set [10]: Volume of distribution at steady state in CD1 mouse at 0.5 mg/kg, iv measured up to 24 hrs post dose. The following applies: in vivo, read-out: Vdss. It is filed as ADME, organism-based. The essentials:
as §2

Data set [11] is described as follows: Cmax in CD1 mouse at 5 mg/kg, po measured up to 8 hrs after dose. It is filed as ADME, organism-based. The arrangement: dose 5 mg/kg, route oral. The conditions noted are these: in vivo. The procedure, abridged:
(§3)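 Mice dosed orally at 5 mg/kg in 0.5% (w/v) HPMC in water with 5% (v/v) DMSO; blood, liver and kidney concentrations followed to 8 h. AUC0–8h given in h·ng/mL; parameters reported as means.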

Data set [12] is described as follows: Tmax in CD1 mouse at 5 mg/kg, po measured up to 8 hrs post dose. It is filed as ADME, organism-based. The conditions noted are these: in vivo. The essentials:
as §3

The nature of data set [13]: Oral bioavailability in CD1 mouse at 5 mg/kg measured up to 8 hrs after dose. It is filed as ADME, organism-based. The following applies: in vivo. The procedure, abridged: as §3
The nature of data set [14]: Ratio of AUClast in mouse kidney to blood at 5 mg/kg, po measured up to 8 hrs post dose.
Data set [15] is described as follows: AUClast in mouse blood at 5 mg/kg, po measured up to 8 hrs post dose. The data set is classed as ADME, organism-based. Set-up: time < 8 hr, dose 5 mg/kg, route oral. The essentials:
as §3

Data set [16] in a line: Drug uptake in mouse central nervous system at 5 mg/kg, po in presence of P-gp inhibitor Elacridar. The following applies: in vivo. It is filed as ADME, organism-based.

Sequence of Voltage-gated inwardly rectifying potassium channel KCNH2 (Q12809 whole entry): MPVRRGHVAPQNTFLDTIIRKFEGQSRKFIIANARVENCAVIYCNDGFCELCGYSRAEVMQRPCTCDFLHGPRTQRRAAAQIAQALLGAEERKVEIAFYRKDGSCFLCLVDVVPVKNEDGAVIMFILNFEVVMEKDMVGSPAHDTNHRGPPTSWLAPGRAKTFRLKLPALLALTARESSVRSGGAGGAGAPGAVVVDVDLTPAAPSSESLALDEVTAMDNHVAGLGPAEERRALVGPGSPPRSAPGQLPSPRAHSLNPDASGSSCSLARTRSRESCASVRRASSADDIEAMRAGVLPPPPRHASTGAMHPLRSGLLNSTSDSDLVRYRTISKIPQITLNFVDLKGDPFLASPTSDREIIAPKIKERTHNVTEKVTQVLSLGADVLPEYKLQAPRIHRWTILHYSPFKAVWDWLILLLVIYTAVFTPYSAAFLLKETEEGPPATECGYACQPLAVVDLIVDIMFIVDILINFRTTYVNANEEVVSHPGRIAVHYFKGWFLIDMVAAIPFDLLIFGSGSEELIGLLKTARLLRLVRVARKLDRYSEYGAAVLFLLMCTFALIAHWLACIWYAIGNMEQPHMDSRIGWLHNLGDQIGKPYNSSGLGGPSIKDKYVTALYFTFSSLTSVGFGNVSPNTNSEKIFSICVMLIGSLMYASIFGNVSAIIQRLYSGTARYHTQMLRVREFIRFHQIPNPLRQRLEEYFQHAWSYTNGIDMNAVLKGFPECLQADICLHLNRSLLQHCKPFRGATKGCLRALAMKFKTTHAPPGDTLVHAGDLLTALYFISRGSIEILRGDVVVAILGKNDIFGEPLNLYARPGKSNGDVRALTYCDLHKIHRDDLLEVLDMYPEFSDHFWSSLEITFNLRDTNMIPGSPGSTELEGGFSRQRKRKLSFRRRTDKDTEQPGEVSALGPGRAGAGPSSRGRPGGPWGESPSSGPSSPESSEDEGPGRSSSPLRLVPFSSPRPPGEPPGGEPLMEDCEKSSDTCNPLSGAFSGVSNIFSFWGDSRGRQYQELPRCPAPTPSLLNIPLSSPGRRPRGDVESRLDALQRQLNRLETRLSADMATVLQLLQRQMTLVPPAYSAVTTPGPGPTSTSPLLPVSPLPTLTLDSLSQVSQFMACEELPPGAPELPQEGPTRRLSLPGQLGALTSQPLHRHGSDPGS
Sequence of 2-amino-3-carboxymuconate-6-semialdehyde decarboxylase (Q8TDX5 whole entry): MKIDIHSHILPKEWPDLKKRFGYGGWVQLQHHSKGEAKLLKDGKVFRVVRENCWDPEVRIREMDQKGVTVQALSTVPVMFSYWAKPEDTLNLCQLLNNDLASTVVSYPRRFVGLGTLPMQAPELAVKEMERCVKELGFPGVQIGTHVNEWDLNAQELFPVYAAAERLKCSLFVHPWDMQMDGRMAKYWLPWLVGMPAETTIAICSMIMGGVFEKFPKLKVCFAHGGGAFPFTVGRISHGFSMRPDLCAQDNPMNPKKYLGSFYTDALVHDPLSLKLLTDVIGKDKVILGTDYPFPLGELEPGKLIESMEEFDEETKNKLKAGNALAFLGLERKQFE

On to `N#Cc1c(-c2cccs2)nc(SCc2cccc(CC(=O)O)c2)[nH]c1=O`, for which the values for the concentration for half-maximal inhibition (IC50) (in data set [1]; on Cytochrome P450 3A1) were 13 nM and greater than 10000 nM, respectively. The Papp A→B at 1.5 h, 3 µM in data set [2] was 0.456 ×10⁻⁶ cm/s. Also, the “inhibition (INH)” value in data set [3] was “Not Active”. The Activity entry in data set [4] is recorded as “Not Active”. The result (in the data set listed under Homo sapiens [5]; in [6]; in the data set listed under Homo sapiens [7]) was inactive. The compound also registered an AUC(0-t) at 24 h in [8] of 10700 ng·h/mL. For the same compound, the clearance in data set [9] is 0.78 mL/min/kg. Further, in data set [10], the Vd stood at 0.273 L/kg. Moreover, the Cmax in [11] was determined as 2570 ng/mL. For the same compound, the time of peak concentration (Tmax) in data set [12] was 2 h. For the same compound, the bioavailability in data set [13] worked out at 12%. Besides, in data set [14], the concentration ratio (Kp) at 8 h came out at 2.9. The compound further returned an AUC(0-t) at 8 h in [15] of 12700 ng·h/mL. Also, the Drug uptake result in [16] is “Not Active”.
